Assay results reported in publication PMC10450003 (Clinical Pharmacokinetics, 2023).
Where two headings read alike, the source gives them in different places.

Assays:
[1] = type: in vivo, human; conditions: for total radioactivity in whole blood lower than that in plasma: based on mean Cmax and AUCinf; for time to maximum concentration (post-dose): single IV bolus
Method in brief: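 Six healthy and six HD adult males received one 1 mL IV bolus of [14C]-labelled test compound in 0.9% NaCl: 100 μCi, about 200 μg, 1.7–3.0 μg/kg. HD subjects were dosed via the dialysis port after the last weekly dialysis. Plasma aliquots were counted by LSC; whole blood was combusted in an oxidizer before LSC. Results were converted to ng-eq. Noncompartmental analysis used actual sample times and dose: Cmax, tmax, AUClast, AUCinf, t1/2, CL, Vz.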

[2] = Mass balance: recovery of radioactive dose in urine, feces and dialysate; type: in vivo, human; conditions: subjects on hemodialysis; sum of all dialysis treatments (3 times per week, 4 h); total radioactivity (LSC); mean, n = 6
[3] = Metabolite profiling in pooled fecal homogenate; type: in vivo, human; conditions: subjects on hemodialysis
[4] = Safety: adverse events in the phase 1 study; type: in vivo, human
[5] = tested on: CYP1A2, CYP2C19, CYP2C8, CYP2C9, CYP2D6, or CYP3A; conditions: human hepatic microsomes or in vitro hepatocytes; cited from earlier work
[6] = tested on: other receptors, ion channels, or transporters; conditions: other than kappa-opioid receptor; cited from earlier work
[7] = cited from earlier work

SMILES: CC(C)C[C@@H](NC(=O)[C@@H](Cc1ccccc1)NC(=O)[C@H](N)Cc1ccccc1)C(=O)N[C@H](CCCCN)C(=O)N1CCC(N)(C(=O)O)CC1 [Difelikefalin, 4-amino-1-[(2R)-6-amino-2-[[(2R)-2-[[(2R)-2-[[(2R)-2-amino-3-phenylpropanoyl]amino]-3-phenylpropanoyl]amino]-4-methylpentanoyl]amino]hexanoyl]piperidine-4-carboxylic acid]
- total radioactivity in whole blood lower than that in plasma ([1]; healthy subjects): ~45%
- time to maximum concentration (post-dose) ([1]; healthy subjects, plasma total radioactivity): 5 min
- mean AUC, subjects on HD versus healthy subjects ([1]; plasma total radioactivity, ratio of mean AUC, HD higher): approximately 11 fold
- total radioactivity in whole blood lower than that in plasma ([1]; subjects on hemodialysis): approximately 38%
- time to maximum concentration (post-dose) ([1]; subjects on hemodialysis, plasma total radioactivity): 5 min
- Percent of dose recovered in dialysate [2]: 19.5%
- share of total radioactivity excreted in feces recovered as unchanged difelikefalin [3]: 84.8%
- TEAEs considered by the investigator unrelated to study treatment ([4]; all 12 participants): 17 of 24
- subjects reporting treatment-emergent AEs (TEAEs) ([4]; healthy subjects, of n = 6): three of the six
- metabolism by cytochrome P450 (CYP) enzymes [5]: not metabolized
- activity at other receptors, ion channels, or transporters [6]: no activity at other receptors, ion channels, or transporters
- abuse potential, physical dependence, respiratory depression [7]: no abuse potential, no physical dependence, and no respiratory depression effects
